Screening data deposited in PubChem BioAssay by The Scripps Research Institute Molecular Screening Center.
Rows were chosen to be rich in hits. Some 2.4% of all compounds tested hit in one or more screens of this group.
MOR-DOR ag-1 = OPRM1-OPRD1 heterodimerization agonism; P35372+P41143; AID 504326; cells, luminescence; 340,000 compounds, 0.3% hits; activation, % at 9.3 µM;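 further: 0% = vehicle-treated cells and 100% = reference agonist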
Target sequence (P35372 whole entry, looked up): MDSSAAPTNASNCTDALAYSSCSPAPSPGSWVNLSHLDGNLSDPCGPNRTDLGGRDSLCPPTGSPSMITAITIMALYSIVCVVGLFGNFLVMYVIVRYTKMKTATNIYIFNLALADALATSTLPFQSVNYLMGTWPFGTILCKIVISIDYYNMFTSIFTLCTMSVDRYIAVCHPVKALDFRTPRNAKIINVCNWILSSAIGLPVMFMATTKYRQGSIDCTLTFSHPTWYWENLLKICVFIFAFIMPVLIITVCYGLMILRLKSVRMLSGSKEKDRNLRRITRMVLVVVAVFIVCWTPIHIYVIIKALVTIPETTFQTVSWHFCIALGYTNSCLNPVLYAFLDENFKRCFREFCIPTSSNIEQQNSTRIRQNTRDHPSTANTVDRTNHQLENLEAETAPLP
Target sequence (P41143 whole entry, looked up): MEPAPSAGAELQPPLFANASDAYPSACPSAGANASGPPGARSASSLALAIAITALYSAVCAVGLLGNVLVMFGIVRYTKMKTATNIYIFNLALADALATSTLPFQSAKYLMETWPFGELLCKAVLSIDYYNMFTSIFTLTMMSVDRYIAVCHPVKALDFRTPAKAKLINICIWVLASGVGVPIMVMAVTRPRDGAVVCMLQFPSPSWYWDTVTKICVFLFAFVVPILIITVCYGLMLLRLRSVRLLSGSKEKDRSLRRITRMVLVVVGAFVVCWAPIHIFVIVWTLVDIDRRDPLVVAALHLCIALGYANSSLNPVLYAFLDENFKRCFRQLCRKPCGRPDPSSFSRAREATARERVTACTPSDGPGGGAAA
MOR-DOR inv ag = inverse agonist of human OPRM1-OPRD1 heterodimerization; P35372+P41143; cell-based MOR-DOR heterodimer luminescence, inverse agonism; inhibition, % at 9.3 µM; 340,000 compounds, 0.21% hits; AID 504357; in the data active means inhibition above about 22%, passing the limit was not always enough;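 further: 0% = cells with DMSO and 100% = wells without cells with DMSO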
HTR5A inv ctr = inverse agonist of human HTR5A in OPRM1-OPRD1 counter-screen | HTR5A cell line, luminescence, inverse agonism | 340,000 compounds, 0.083% hits | P47898 | AID 504634 | inhibition, % at 9.3 µM; in the data active means inhibition mostly above about 23%, no sharp cut-off; inactive means mostly below about 18%;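 further: 0% = cells with DMSO and 100% = no-cell wells with DMSO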
MC4R ag barr = agonists of human melanocortin 4 receptor (MC4R) beta-arrestin | activation, % at 8.9 µM | 360,000 compounds, 0.98% hits | U2OS MC4R beta-arrestin complementation, luminescence; percent of melanotan II response, DMSO zero | P32245 | AID 540308;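 active means activation above a per-plate cutoff, the mean activation of sample wells on that plate plus 3 SD, cut at about 8% in these data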
HTR5A ag = counter-screen for OPRM1-OPRD1 agonists: human HTR5A agonism | activation, % at 9.3 µM | 340,000 compounds, 0.61% hits | HTR5A agonist assay, luminescence, cell-based | P47898; in the data active means activation mostly above about 9.5%, no sharp cut-off; inactive means mostly below about 7.6%;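 further: 0% = cells with vehicle only and 100% = reference agonist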
MC4R antagonist = antagonists of human melanocortin 4 receptor (MC4R) | inhibition, % at 6.5 µM | 360,000 compounds, 0.48% hits | MC4R-expressing cells, MTII-stimulated cAMP, LANCE TR-FRET | AID 540295 | P32245;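 active means inhibition above its plate's cutoff, the mean of tested wells on that plate plus 3 SD, cut at about 29% in these data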;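 further: 0% = Melanotan II alone and 100% = Melanotan II plus saturating MCL0020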
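System – human MC4R-expressing U2OS cells · Also added – Melanotan II · Dosing – one concentration, 6.5 µM nominal · Timing – 30-min compound, 1-h challenge, 1-h detection, room temperature · Measured by – Eu-cAMP/anti-cAMP TR-FRET, emission 671 nm · Replicates – singlicate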
MOR-DOR ag-2 = opioid heterodimer agonism, HTR5A counter-screen; U2OS counter-screen cells, complementation luminescence, 3 h; shares compounds with HTR5A ag; activation, % at 9.3 µM; 800 compounds, 13% hits
HTR5A ag confirm = confirmation of human HTR5A agonists; AID 504915; HTR5A agonist cell assay, luminescence; 800 compounds, 17% hits; activation, % at 9.3 µM; shares compounds with HTR5A ag; in the data active means activation above about 17%;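 further: 0% = cells with vehicle only and 100% = full reference agonist response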
cAMP nonselect = U2OS forskolin cAMP inhibition counter-screen; parental U2OS, LANCE TR-FRET; 1,600 compounds, 26% hits; shares compounds with MC4R antagonist; inhibition, % at 6.5 µM;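 active means mean inhibition over triplicates above the low-control well mean plus 3 SD, set per campaign, cut at about 13% in these data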;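 further: signal is single emission at 671 nm which falls as cellular cAMP rises; 0% = forskolin-stimulated wells and 100% = buffer without forskolin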
MC4R cAMP antag = human MC4R cAMP antagonism confirmation. MC4R-expressing cells, MTII-stimulated cAMP, TR-FRET. 1,600 compounds, 27% hits. inhibition, % at 6.5 µM. shares compounds with MC4R antagonist; in the data active means inhibition above about 29%;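 further: 0% = agonist stimulated wells alone and 100% = agonist stimulated wells plus saturating reference antagonist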
MC4R barr ag = human MC4R beta-arrestin agonism confirmation; shares compounds with MC4R ag barr; U2OS MC4R beta-arrestin recruitment, luminescence; scaled DMSO 0%, Melanotan II 100%; activation, % at 8.9 µM; 2,400 compounds, 31% hits; AID 602192;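 active means mean activation across replicates above the hit cutoff set in the earlier primary screen, cut at about 8% in these data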
MOR DOR agonist = OPRM1-OPRD1 heterodimer agonism counter-screen; shares compounds with MC4R ag barr; U2OS PathHunter beta-arrestin, beta-gal luminescence; percent of deltorphin B response, DMSO zero; activation, % at 9.2 µM; 2,400 compounds, 5.8% hits;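 active means mean activation across replicates exceeds the hit threshold derived in the earlier primary screen, cut at about 18% in these data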;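 further: 100% = deltorphin B at 0.9 µM final and 0% = DMSO alone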
* = called active by the depositor; · = no result given. Unless noted, no stated cut-off is given here; in the data, active means activation above about 18%; inactive means the rest.

SMILES	MOR-DOR ag-1	MOR-DOR inv ag	HTR5A inv ctr	MC4R ag barr	HTR5A ag	MC4R antagonist	MOR-DOR ag-2	HTR5A ag confirm	others
Cc1ccc(S(=O)(=O)N2CCN(C3CC(=O)N(CCc4ccccc4)C3=O)CC2)cc1C (stereo unspecified)	2	-13	-7	3	0	12	·	·
COc1cc(C2c3cc4c(cc3OC(Nc3ccc(C(=O)O)cc3)C2C)OCO4)cc(OC)c1OC (stereo unspecified)	-1	7	12	-1	-3	-5	·	·
CCN(C(=O)c1cc2c(=O)[nH]c3ccc(C)cc3c2s1)c1cccc(C)c1	9	-47	4	7	-1	-6	·	·
C=C1CCc2c([nH]c3ccc(OCC(C)C)cc23)C1=O	5	-26	-81	14*	22*	45*	9	14	cAMP nonselect=12;MC4R cAMP antag=32*;MC4R barr ag=13*;MOR DOR agonist=12
C=CCN1C(=O)C(CC(=O)Nc2ccc(OCCC)cc2)N(CCCN2CCN(Cc3ccccc3)CC2)C1=S (stereo unspecified)	16	-76	-73	22*	17*	8	39*	-2	MC4R barr ag=9.4*;MOR DOR agonist=22*
CC[C@]12c3[nH]c4ccccc4c3CCN1C(=O)C(CC(=O)NCCCN(C)C)C[C@@H]2C(=O)N1CCN(C(=O)c2ccco2)CC1 (stereo partly specified)	-2	7	-4	-2	1	4	·	·
O=c1c(Cl)c(N2CCOCC2)cnn1-c1ncc(C(F)(F)F)cc1Cl	-1	7	3	1	1	6	·	·
COc1cc(/C=N/NC(=O)c2ccccc2O)ccc1OCC(=O)Nc1ccccc1	-3	17	18	1	2	0	·	·
O=C(NNc1c(Cl)cccc1Cl)c1ccno1	-4	20	-3	-1	1	8	·	·
Cc1cc(C(=O)OCC(=O)Nc2cc(S(=O)(=O)N3CCOCC3)ccc2Cl)c(C)o1	1	-3	5	2	-1	4	·	·
O=C(C1=COCCO1)N1CCN(c2nc3ccc([N+](=O)[O-])cc3s2)CC1	-1	7	-49	-3	16*	1	83*	6
COC(=O)CCCC1=CC2=C(c3ccccc3)C(=O)C(C)(OC(=O)C3CCCC3)C(=O)C2=CN1CCc1c[nH]c2ccccc12 (stereo unspecified)	1	-6	-12	-1	15*	13	2	8
C=CCc1cccc2cc(C(=O)N3CCN(C(=O)c4ccccc4)CC3)c(=O)oc12	0	2	-48	1	16*	30*	0	-4	cAMP nonselect=-2;MC4R cAMP antag=-6
C=C1C(=O)OC2CC1C(O)CC(C)=CCCC(C)=CC(O)CC2C (stereo unspecified)	-1	4	-71	3	18*	5	-2	-4
N#Cc1ccsc1NC(=O)COC(=O)C1=NNC(=O)CC1	0	0	6	-3	-2	13	·	·
COc1ccc2[nH]cc(CCNC(=O)C3CCCO3)c2c1 (stereo unspecified)	-2	11	-139	6	42*	-2	3	35*
COc1ccc(C(=O)N/C(=C\c2cccc3ccccc23)C(=O)NCCc2c[nH]c3ccccc23)cc1OC	-2	10	-47	3	19*	10	0	-1
CCN(CC)C(=O)c1ccc(S(=O)(=O)N2CCC(c3nc4ccccc4s3)CC2)cc1	2	-15	-55	-1	21*	1	5	4
CCn1c(C)nc2cc(C(=O)NN=Cc3ccccc3OC(F)F)ccc21	-1	6	-46	-3	18*	12	16	7
